This note sets out measurements from ChEMBL document CHEMBL1144100, “Homo- and nor-plakotenin, new carboxylic acids from the Palauan sponge Plakortis lita” (1999).

Assay [1] in a line: Antiproliferative activity against rheumatoid synovial fibroblasts assessed as inhibition of PDGF-BB-induced DNA synthesis at 0.1 ug/mL treated 15 mins before PDGF-BB challenge by [3H]thymidine incorporation assay. Format: functional. The gist of the method:
(§1)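 Rheumatoid synovial fibroblasts plated at 1.2 × 10^4 cells/well in EMEM with 10% heat-inactivated FBS and penstrep, allowed to adhere 6 h at 37 °C, 5% CO2. Then serum-arrested 24 h in 0.2% FBS. Compounds added in DMSO (0.5% final) for 15 min at room temperature, then 1 nM PDGF-BB in 10% FBS medium for 24 h. Pulsed with 0.5 µCi/well [3H]-thymidine for 24 h, trypsin/EDTA-detached, harvested, scintillation counted versus controls.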
A general note: Incorporation of labelled thymidine or its analogues reports DNA synthesis.

The nature of assay [2]: Antiproliferative activity against rheumatoid synovial fibroblasts assessed as inhibition of PDGF-BB-induced DNA synthesis at 1 ug/mL treated 15 mins before PDGF-BB challenge by [3H]thymidine incorporation assay. Format: functional. The gist of the method: as §1

Activity calls are given as the source filed them. The calls are words filed in the database; no cut-off is given here.

In the case of `CC[C@@]1(/C=C(\C)C(=O)O)[C@H]2[C@H](C(C)=C[C@H]1c1ccccc1)[C@H](C)C[C@H]2C`, the result in assay [1] was inactive.
One may read the inhibition as how much of the control response was suppressed. For `CC1=C[C@@H](c2ccccc2)[C@](C)(/C=C(\C)C(=O)O)[C@H]2[C@H]1[C@H](C)C[C@H]2C`, the outcome in assay [1] was inactive. Also, the inhibition at 1 µg/mL in assay [2] was 0%.
For `CCC1=C[C@@H](c2ccccc2)[C@@](/C=C(\C)C(=O)O)(CC)[C@H]2[C@H]1[C@H](C)C[C@H]2C` [listing 1 of 2 here], the “inhibition (INH)” value in assay [2] was determined as 73.5%.
Same read-out and setting: then `CC[C@@]1(/C=C(\C)C(=O)O)[C@H]2[C@H](C(C)=C[C@H]1c1ccccc1)[C@H](C)C[C@H]2C` [PLAKOTENIN], with 76.8%; and `CCC1=C[C@@H](c2ccccc2)[C@@](/C=C(\C)C(=O)[O-])(CC)[C@H]2[C@H]1[C@H](C)C[C@H]2C.[Na+]`, with 27.8%; and `CC[C@@]1(/C=C(\C)C(=O)[O-])[C@H]2[C@H](C(C)=C[C@H]1c1ccccc1)[C@H](C)C[C@H]2C.[Na+]` [PLAKOTENIN SODIUM SALT], with 35.7%.
As for `CCC1=C[C@@H](c2ccccc2)[C@@](/C=C(\C)C(=O)O)(CC)[C@H]2[C@H]1[C@H](C)C[C@H]2C` [listing 2 of 2 here], the result in assay [1] was inactive.
